TbMetRS inhib: Trypanosoma brucei MetRS inhibition; inhibition, % at 11.9 µM; 0.4% of 360,000 active; purified T. brucei MetRS, ATP depletion, Kinase-Glo luminescence;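 active means inhibition above a per-plate cutoff of the control wells' mean inhibition plus 3 SD, cut at about 5.5% in these data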
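technique = Kinase-Glo luminescence, ATP depletion format | system = purified MetRS (methionyl-tRNA synthetase) enzyme from Trypanosoma brucei | timing = 15 min preincubation, 2 h reaction, all 25 °C | evaluation = percent inhibition versus plate control medians | dosing = single dose, 11.9 µM final nominal, 0.9% final DMSO | also added = substrates ATP, L-methionine and bulk Escherichia coli tRNA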
aDG glyco up: increases alpha dystroglycan glycosylation; Pro5-aDG cells, alpha-DG glycosylation AlphaScreen (IIH6); 0% Pro5, 100% B10-LARGE cell signal; 0.22% of 360,000 active; activation, % at 10 µM; AID 624168;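 active means activation of at least 8% versus controls, or a plate z-score of at least 8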;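 further: Pro5 are CHO cells carrying HIG-tagged alpha-DG that lacks glycosylation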
MC4R antag cAMP: human MC4R antagonism in cAMP assay | 0.48% of 360,000 active | P32245 | inhibition, % at 6.5 µM | MC4R-expressing cells, MTII-stimulated cAMP, LANCE TR-FRET | AID 540295;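 active means inhibition above its plate's cutoff, the mean of tested wells on that plate plus 3 SD, cut at about 29% in these data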
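Assay system: U2OS cells stably expressing human melanocortin 4 receptor (MC4R) / Dosing: 6.5 µM / Timing: compound 30 min, challenge 1 h, detection 1 h / Measured by: Eu-cAMP/anti-cAMP TR-FRET, emission 671 nm / Replicates: singlicate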
NTR1 ag: NTR1 (human) agonism | P30989 | AID 493036 | NTR1-U2OS beta-arrestin-GFP spot imaging, agonist mode | activation, % at 20 µM | 0.17% of 330,000 active;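 active means activation at or above 40% of the spot to cytoplasm intensity ratio, with at least 20 cells analyzed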
Target sequence (P30989 whole entry, looked up): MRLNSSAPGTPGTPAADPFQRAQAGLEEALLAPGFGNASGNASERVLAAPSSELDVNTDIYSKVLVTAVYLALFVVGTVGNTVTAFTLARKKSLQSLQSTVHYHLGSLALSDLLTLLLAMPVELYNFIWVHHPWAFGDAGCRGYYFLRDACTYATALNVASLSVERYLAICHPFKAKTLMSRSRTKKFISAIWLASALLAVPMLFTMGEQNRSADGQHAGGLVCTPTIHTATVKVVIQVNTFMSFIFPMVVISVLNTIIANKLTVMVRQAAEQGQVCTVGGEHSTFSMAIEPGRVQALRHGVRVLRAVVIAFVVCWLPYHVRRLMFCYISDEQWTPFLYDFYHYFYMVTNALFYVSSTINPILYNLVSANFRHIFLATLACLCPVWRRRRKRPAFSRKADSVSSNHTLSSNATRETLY
H9c2 TAG inh: reduces triacylglycerol accumulation in H9c2 cells | Nile Red lipid (TAG) fluorescence; cells loaded with 200 µM oleic acid | inhibition, % at 12.5 µM | 0.66% of 230,000 active;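 active means pattern-corrected inhibition of lipid staining of at least 50% with the nuclear-stain viability signal not falling by more than 50%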
MC4R ag barr: activates human MC4R beta-arrestin recruitment; P32245; U2OS MC4R beta-arrestin complementation, luminescence; percent of melanotan II response, DMSO zero; activation, % at 8.9 µM; 0.98% of 360,000 active;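 active means activation above a per-plate cutoff, the mean activation of sample wells on that plate plus 3 SD, cut at about 8% in these data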
Tb MetRS conf: Trypanosoma brucei MetRS inhibition confirmed | shares compounds with TbMetRS inhib | AID 624412 | T. brucei MetRS enzyme, luminescence (ATP depletion) | inhibition, % at 11.9 µM | 93% of 1,400 active; in the data active means inhibition above about 7%
Jurkat cytotox: kills Jurkat cells in T. brucei MetRS counterscreen. shares compounds with TbMetRS inhib. inhibition, % at 8.3 µM. 12% of 1,400 active. Jurkat cells viability, ATP luminescence; in the data active means inhibition above about 15%
TbMetRS FP orth: T. brucei MetRS inhibition, orthogonal assay. shares compounds with TbMetRS inhib. purified T. brucei MetRS, fluorescence polarization. inhibition, % at 11.9 µM. 44% of 1,400 active. AID 651607; in the data active means inhibition above about 17%
Of the large screens only hits and unclear results are named; the others gave an inactive call (follow-up assays come after a bar, where shown). Rows were chosen to be rich in hits. Some 2.4% of all compounds tested hit in one or more screens of this group.

O=C(C(=O)N1CCN(c2ccccc2F)CC1)c1c[nH]c2ccccc12	TbMetRS inhib 7.3 | Tb MetRS conf 11 | Jurkat cytotox inactive | TbMetRS FP orth inactive
CC1(c2nnnn2Cc2ccccc2)CCC(=O)N1CCc1ccc(O)cc1 (configuration not stated)	none (no result: MC4R antag cAMP, NTR1 ag, H9c2 TAG inh, MC4R ag barr)
CC(=O)NS(=O)(=O)c1ccc(NC(=O)/C=C/c2cn(-c3ccccc3)nc2-c2ccccc2)cc1	TbMetRS inhib 50.7 | Tb MetRS conf 49.5 | Jurkat cytotox inactive | TbMetRS FP orth 42.3
Clc1ccc(OCc2nnc(SCc3nnc(-c4ccccc4)o3)o2)c(Cl)c1	TbMetRS inhib 6.7 | Tb MetRS conf 17 | Jurkat cytotox inactive | TbMetRS FP orth inactive
O=C(Nc1ccc2oc(-c3ccncc3)nc2c1)c1ccccc1	none
O=C(Nc1ccc(Cl)cc1)Nc1csc([N+](=O)[O-])c1	TbMetRS inhib 12 | Tb MetRS conf 22 | Jurkat cytotox 73 | TbMetRS FP orth 22
Cc1ccc(C)c2c1CCC(=Cc1ccccc1[N+](=O)[O-])C2=O	none (no result: NTR1 ag)
C[C@@H](NC(=O)[C@@H]1CCCN1C(=O)OC(C)(C)C)c1ccccc1	none (no result: MC4R antag cAMP, NTR1 ag, H9c2 TAG inh, MC4R ag barr)
Cc1ccc(S(=O)(=O)/C(C#N)=C/c2c[nH]c3ccccc23)cc1	TbMetRS inhib 19 (no result: H9c2 TAG inh) | Tb MetRS conf 40 | Jurkat cytotox inactive | TbMetRS FP orth 24
CC1(C)Cc2cccc(OC(=O)NC3CCCCC3)c2O1	none (no result: MC4R antag cAMP, NTR1 ag, H9c2 TAG inh, MC4R ag barr)
O=C1C(Nc2ccc(O)cc2)=C/C(=N/S(=O)(=O)c2cccs2)c2ccccc21	TbMetRS inhib 6.2 (no result: NTR1 ag) | Tb MetRS conf 9.8 | Jurkat cytotox 94 | TbMetRS FP orth inactive
Cc1cc(Br)ccc1OCCCCNCCO	TbMetRS inhib 6.1 (no result: H9c2 TAG inh) | Tb MetRS conf 11 | Jurkat cytotox inactive | TbMetRS FP orth inactive
CCOc1ccccc1-c1nc(C(N)=O)c2[nH]c(=O)n(-c3ccc(F)cc3)c2n1	none
CCCCN(C)c1c(C)nc2ccc(C(=O)N(C)Cc3ccco3)cn12	none (no result: NTR1 ag)
O=C(COc1ccc(Cl)cc1Cl)N/N=C/c1ccc[nH]1	TbMetRS inhib 6.6 (no result: H9c2 TAG inh) | Tb MetRS conf 36 | Jurkat cytotox inactive | TbMetRS FP orth 27
O=C(Cc1ccc(Br)cc1)NNC(=O)Nc1ccc(Cl)cc1	TbMetRS inhib 16.9 (no result: H9c2 TAG inh) | Tb MetRS conf 24.0 | Jurkat cytotox inactive | TbMetRS FP orth 17.3
COc1cccc(NC(=O)C(C#N)Cc2ccncc2)c1 (configuration not stated)	TbMetRS inhib 16.4 (no result: H9c2 TAG inh) | Tb MetRS conf inactive | Jurkat cytotox inactive | TbMetRS FP orth inactive
Clc1ccc2nc(SCc3nnc(-c4ccccc4)o3)[nH]c2c1	TbMetRS inhib 7.5 (no result: H9c2 TAG inh) | Tb MetRS conf 17 | Jurkat cytotox inactive | TbMetRS FP orth inactive
Cc1ccc(S(=O)(=O)N2CCOCC2)cc1C(=O)OC1CCOC1=O (configuration not stated)	none
Cc1ccc2nc(SCc3nnc(-c4ccccc4Br)o3)[nH]c2c1	TbMetRS inhib 7.8 | Tb MetRS conf 11 | Jurkat cytotox inactive | TbMetRS FP orth inactive
COc1cc(C2C(C#N)=C(N)Oc3cc(C)n(CCc4ccccc4)c(=O)c32)cc2c1OCO2 (configuration not stated)	TbMetRS inhib 85 | Tb MetRS conf 11 | Jurkat cytotox inactive | TbMetRS FP orth inactive
COC(=O)c1cc(OC)c(OC)cc1NC(=O)CCN1C(=O)C2CCCCC2C1=O (configuration not stated)	none (no result: NTR1 ag)
COC(=O)c1sc(N2C(=O)C(O)=C(C(=O)c3ccc(C)o3)C2c2ccco2)nc1C (configuration not stated)	none
CCOC(=O)C1(C)CCCN1C(=O)c1ccc(OC)cc1 (configuration not stated)	none (no result: NTR1 ag)
COc1cc(/C=C(\C#N)c2nc3ccccc3[nH]2)ccc1Oc1ccc([N+](=O)[O-])cn1	TbMetRS inhib 21 (no result: H9c2 TAG inh) | Tb MetRS conf 63 | Jurkat cytotox 24 | TbMetRS FP orth 37
CN(C)c1ccc(-c2[nH][nH]c(=O)c2NC(=O)c2ccccn2)cc1	TbMetRS inhib 28 (no result: MC4R antag cAMP, NTR1 ag, H9c2 TAG inh, MC4R ag barr) | Tb MetRS conf inactive | Jurkat cytotox inactive | TbMetRS FP orth inactive

High-throughput results (PubChem)
